Experimental data from PMC9218157 (Heliyon, 2022).
Marks after values point to notes of the source that are not given here.

Columns and labels:
[1] = biological target: T1, type-VI B porcine pancreatic α-amylase (Sus scrofa, UniProt P00690); assay: Inhibition of α-amylase; format: biochemical
T1 sequence (P00690 16-511): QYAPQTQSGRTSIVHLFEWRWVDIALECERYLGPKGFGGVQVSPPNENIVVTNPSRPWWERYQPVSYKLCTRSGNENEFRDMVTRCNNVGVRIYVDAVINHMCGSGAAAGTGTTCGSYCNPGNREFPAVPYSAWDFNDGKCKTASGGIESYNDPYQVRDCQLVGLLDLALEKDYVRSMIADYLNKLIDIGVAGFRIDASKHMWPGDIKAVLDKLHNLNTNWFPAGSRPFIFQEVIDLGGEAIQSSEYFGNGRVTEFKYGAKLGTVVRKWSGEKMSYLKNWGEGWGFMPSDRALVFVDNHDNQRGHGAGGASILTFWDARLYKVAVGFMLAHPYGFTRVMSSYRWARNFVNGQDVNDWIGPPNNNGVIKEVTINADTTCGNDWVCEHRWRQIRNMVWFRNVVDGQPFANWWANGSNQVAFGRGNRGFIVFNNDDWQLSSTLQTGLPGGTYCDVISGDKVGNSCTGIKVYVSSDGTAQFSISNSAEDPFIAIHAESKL

[2] = DPPH free radical scavenging activity; details: mean ± SE; concentration showing 50% of antioxidant activity
Summary of the method: (§1)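 Procedure taken from a cited method; the paper gives no reagent levels, times or read-out wavelength. Test compounds were a pyridine Schiff base ligand and its Cu(II) and Zn(II) complexes, with butylated hydroxyanisole (BHA) as positive control.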

[3] = Superoxide anion radical scavenging activity; details: mean ± SE; concentration showing 50% of antioxidant activity
Summary of the method: as §1

[4] = ABTS cation radical scavenging activity; details: mean ± SE; concentration showing 50% of antioxidant activity
Summary of the method: as §1

IC50 [1]: 11.3 mM
EC50 Radical scavenging activities DPPH [2]: 3.10 ± 0.47^d mg/mL
EC50 Radical scavenging activities Superoxide [3]: 5.25 ± 2.35^d mg/mL
EC50 Radical scavenging activities ABTS [4]: 4.65 ± 0.61^d mg/mL
Structure (SMILES): COc1cc(C=Nc2ccc([N+](=O)[O-])cn2)ccc1O [HL, 2-methoxy-4-(((5-nitropyridin-2-yl)imino)methyl)phenol]
